Most compounds without a hit are left out; they make up all but 4.1% or so of the library.
DTT redox prof: compounds producing H2O2 with reducing agent – biochemical, NIH compound library profiling, artefact control for MLSCN library redox annotation, primary screen; DTT-dependent redox cycling H2O2, phenol red/HRP absorbance; 100% = 100 µM peroxide control, 0% = buffer; activation, % at 10 µM; 0.03% of 200,000 active;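 active = activation of at least 50% relative to the plate's high and low controls in the primary single-dose screen; inactive = activation below 50%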;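 note: compound incubated with DTT at 0.8 mM final as the reducing agent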
KCC2 mod: modulators of human KCC2 chloride dependent transport; Q9H2X9; KCC2 cells, thallium flux FluoZin-2 fluorescence; B-score of Tl+ flux slope (higher = more flux/activation; lower = inhibition) at 10 µM; 2.2% of 190,000 active; AID 1456;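 active = thallium flux slope and its plate-corrected score both differing from the plate sample mean at a set confidence after two filtering rounds, in either direction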;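 note: slope of fluorescence scaled to starting intensity during 10 to 20 s after thallium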
Target sequence (Q9H2X9 whole entry, looked up): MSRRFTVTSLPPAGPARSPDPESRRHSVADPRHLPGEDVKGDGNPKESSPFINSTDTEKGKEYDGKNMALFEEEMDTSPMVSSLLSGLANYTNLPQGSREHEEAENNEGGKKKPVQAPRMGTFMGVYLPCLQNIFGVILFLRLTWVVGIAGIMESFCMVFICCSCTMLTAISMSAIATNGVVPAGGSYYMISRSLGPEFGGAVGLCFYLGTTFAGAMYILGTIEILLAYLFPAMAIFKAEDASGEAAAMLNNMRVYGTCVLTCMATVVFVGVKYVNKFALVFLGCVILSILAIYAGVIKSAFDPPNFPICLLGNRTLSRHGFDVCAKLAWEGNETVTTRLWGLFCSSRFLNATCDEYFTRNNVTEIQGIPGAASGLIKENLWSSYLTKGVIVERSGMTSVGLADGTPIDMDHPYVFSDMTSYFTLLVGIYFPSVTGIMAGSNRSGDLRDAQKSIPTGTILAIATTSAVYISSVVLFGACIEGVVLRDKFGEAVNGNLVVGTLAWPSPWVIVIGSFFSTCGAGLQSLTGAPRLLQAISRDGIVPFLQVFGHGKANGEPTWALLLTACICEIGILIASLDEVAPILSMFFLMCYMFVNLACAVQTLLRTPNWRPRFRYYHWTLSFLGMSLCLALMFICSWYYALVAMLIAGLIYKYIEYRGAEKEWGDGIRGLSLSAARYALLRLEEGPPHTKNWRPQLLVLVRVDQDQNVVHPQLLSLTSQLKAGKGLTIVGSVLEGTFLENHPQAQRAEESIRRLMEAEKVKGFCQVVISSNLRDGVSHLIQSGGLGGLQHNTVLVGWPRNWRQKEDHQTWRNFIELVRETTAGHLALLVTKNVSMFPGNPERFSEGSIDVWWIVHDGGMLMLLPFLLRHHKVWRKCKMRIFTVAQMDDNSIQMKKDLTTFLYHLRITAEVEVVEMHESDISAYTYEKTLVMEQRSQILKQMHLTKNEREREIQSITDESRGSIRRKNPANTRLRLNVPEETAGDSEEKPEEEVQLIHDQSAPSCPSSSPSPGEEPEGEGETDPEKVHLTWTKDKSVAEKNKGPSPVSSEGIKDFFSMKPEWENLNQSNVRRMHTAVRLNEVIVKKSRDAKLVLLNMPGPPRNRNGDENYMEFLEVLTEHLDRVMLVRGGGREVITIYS
ROMK mod: modulators of human ROMK potassium channel. Tet-inducible ROMK, thallium flux fluorescence; actives lie on both sides. AID 1918. P48048. 2% of 130,000 active. B-score at 10 µM;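 active = signal ratio slope over the read window, or its plate-corrected B-score, at least 3 SD from the plate mean, either direction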;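 note: B-score of the F/F0 ratio slope over 7 to 12 s after thallium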
Autophagy mod: alters autophagy in cells; AID 463193; 0.98% of 190,000 active; calls only at 10 µM (by protocol); MEF GFP-LC3 puncta imaging; test concentration mostly 10 µM;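 active = percentage of spot-positive cells more than 3 SD above its plate mean, without a fluorescence outlier flag or 80% toxicity; inconclusive = no clear call, values can overlap the other calls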;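 note: spot-positive cell cutoff set from DMSO-treated cells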
Dynein cargo inh: dynein cargo transport inhibition. 0.47% of 220,000 active. z-score, hits read low. AID 1381. 3617.4 mouse cells, GR-EGFP nuclear translocation imaging; test concentration mostly 20 µM; stimulated with dexamethasone, 1 µM; stronger effect = lower value;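 active = plate z-score of nuclear minus cytoplasmic receptor signal below a set negative limit, without overly bright fluorescence or cell loss, cut at about -3.5 in these data, passing the limit was not always enough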;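 note: z-score of nuclear minus cytoplasmic ring GR-EGFP intensity difference per well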
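Buffer or medium: tet-free, stripped-serum medium; Also added: dexamethasone, 1.0 µM final; Technique: high-content fluorescence imaging after fixation; Times: 48 h induction, 1 h compound, 30 min dex at 37 °C; Read-out: per-cell GR-EGFP intensity, nucleus versus surrounding cytoplasmic ring, well-averaged.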
KCC2 sec1: confirmation of human KCC2 transport modulators | AID 1713 | normalised thallium flux (F/F0 slope) at 10 µM | HEK293-KCC2, thallium flux, FluoZin2 fluorescence; stronger effect = higher value | shares compounds with KCC2 mod | 15% of 3,700 active;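 active = thallium flux slope above the same plate's solvent-only control mean plus 3 SD; inconclusive = the two replicate wells disagree; inactive = no significant difference from solvent-only control wells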
KCC2 bumet counter: thallium flux despite bumetanide block in KCC2 cells, secondary assay 3. shares compounds with KCC2 mod. HEK293-KCC2 + bumetanide/ouabain, thallium flux FluoZin2; stronger effect = higher value. normalized thallium flux at 10 µM. 49% of 3,700 active. AID 1714;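 active = thallium entry rate above the same plate's blocked-transporter control wells by more than 3 SD; inconclusive = the two repeat wells disagree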;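 note: raw slope of fluorescence over initial fluorescence between 10 and 20 s after thallium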
KCC2 secondary2: KCC2 (human) modulation, second secondary assay. shares compounds with KCC2 mod. HEK293-KCC2, thallium flux FluoZin2 fluorescence; actives lie on both sides; F/F0 rise rate, 10–20 s post-thallium. normalized thallium flux at 10 µM. 23% of 3,700 active;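 active = thallium flux slope more than 3 SD above or below the plate's solvent-only control mean, mostly below; inconclusive = the two repeat wells disagreed; inactive = no significant shift from solvent-only controls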;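 note: raw slope with 0.1% DMSO as baseline and bumetanide as block control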
HEK293 Tl flux: acts in parental HEK cells, KCC2 counter-screen | thallium flux rate (normalised fluorescence) at 10 µM | HEK293 parental cells, thallium flux FluoZin2, ouabain; baseline-ratio fluorescence slope, 10–20 s after thallium | 46% of 3,700 active | shares compounds with KCC2 mod;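 active = thallium flux rate significantly above the same plate's solvent-only control wells, beyond their mean plus 3 SD; inconclusive = the two replicate wells gave conflicting results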
KCC2 ouabain: KCC2 (human) modulation, ouabain retest; shares compounds with KCC2 mod; HEK293-KCC2, thallium flux FluoZin2 fluorescence; bidirectional: low = inhibitor, high = activator; raw Tl+ flux slope (below DMSO = inhibition, above = activation) at 10 µM; 48% of 3,700 active;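 active = thallium flux slope beyond 3 SD from same-plate DMSO control mean in most replicates, usually higher, sometimes lower; inconclusive = repeat tests gave conflicting results; inactive = no significant difference from controls in most replicates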;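 note: slope of initial-normalized fluorescence between seconds 10 and 20 after thallium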
HEK counter2: acts in parental HEK cells, second KCC2 counter-screen | thallium flux slope at 10 µM | HEK293 parental, thallium flux FluoZin-2 fluorescence slope | AID 1718 | shares compounds with KCC2 mod | 33% of 3,700 active;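 active = thallium flux slope above the same plate's solvent-control mean plus 3 SD in both duplicate wells; inconclusive = duplicate wells that disagreed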;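 note: run without ouabain in cells lacking the KCC2 cotransporter; slope of fluorescence scaled to its starting value between 10 and 20 s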
The depositor's hits bear a star; ! = a repeat was not active.

For CCCCOc1ccc(Cc2c(COCC)[nH]c(=S)[nH]c2=O)cc1 the results were DTT redox prof 0, KCC2 mod 15*, ROMK mod -0.59, Autophagy mod inactive, Dynein cargo inh -0.22, KCC2 sec1 inconclusive, KCC2 bumet counter 0.099*, KCC2 secondary2 0.043*, HEK293 Tl flux 0.026*, KCC2 ouabain 0.053* and HEK counter2 0.028*.
`O=C(c1ccc(S(=O)(=O)Cc2ccccc2F)c([N+](=O)[O-])c1)N1CCCCCC1` gave DTT redox prof 0, KCC2 mod -0.13, ROMK mod -0.76, Autophagy mod inactive and Dynein cargo inh -0.74.
CC(C)OCCCNC(=O)c1cc2c(s1)CS(=O)(=O)C2 was read as DTT redox prof 0, ROMK mod 1.7, Autophagy mod inactive, Dynein cargo inh -0.38, KCC2 sec1 0.0088, KCC2 bumet counter 0.0053, KCC2 secondary2 0.031, HEK293 Tl flux 0.0079, KCC2 ouabain 0.018 and HEK counter2 0.01.
`COc1ccc(/C=c2\s/c(=C/C(=O)c3ccc(C)cc3)[nH]c2=O)c(OC)c1` gave DTT redox prof 0, KCC2 mod 1.9, Autophagy mod inactive and Dynein cargo inh -3.1.
O=C(O)CC(=O)NC12CC3CC(CC(C3)C1)C2 was read as DTT redox prof 0, KCC2 mod 0.31, ROMK mod 0.19, Autophagy mod inactive, Dynein cargo inh -0.4, KCC2 sec1 0.0092, KCC2 bumet counter 0.0062, KCC2 secondary2 0.035, HEK293 Tl flux 0.0079, KCC2 ouabain 0.022 and HEK counter2 inconclusive.
Screening CCOC(=O)c1ccc(N2CN(C3CCCCC3)CNC2=S)cc1 returned DTT redox prof 0, KCC2 mod -0.051, ROMK mod 0.3, Autophagy mod inactive, Dynein cargo inh 2.2, KCC2 sec1 0.0073, KCC2 bumet counter 0.0049, KCC2 secondary2 0.03, HEK293 Tl flux 0.0085, KCC2 ouabain 0.019 and HEK counter2 0.012.
Screening Cc1n[nH]c(C)c1S(=O)(=O)N(CC(=O)Nc1ccc2c(c1)OCCO2)c1ccc(C(C)C)cc1 returned DTT redox prof 0, KCC2 mod -5.1*, Autophagy mod inactive, Dynein cargo inh 1.8, KCC2 sec1 inconclusive, KCC2 bumet counter inconclusive, KCC2 secondary2 0.032, HEK293 Tl flux 0.0066, KCC2 ouabain 0.016* and HEK counter2 0.01.
For O=c1c2ccccc2[nH]c(=S)n1Cc1cccs1 the results were DTT redox prof 0, KCC2 mod 26*, ROMK mod 0.02, Autophagy mod inactive, Dynein cargo inh 0.62, KCC2 sec1 inconclusive, KCC2 bumet counter 0.048*, KCC2 secondary2 0.029, HEK293 Tl flux 0.017*, KCC2 ouabain 0.041* and HEK counter2 0.012*.
`c1ccc(-n2cnc3cc(NCc4ccncc4)ccc32)cc1` gave DTT redox prof 2, KCC2 mod -4.4*, ROMK mod -0.098, Autophagy mod inactive, Dynein cargo inh -0.5, KCC2 sec1 0.0056, KCC2 bumet counter 0.0045, KCC2 secondary2 0.025*, HEK293 Tl flux 0.0074, KCC2 ouabain inconclusive and HEK counter2 0.0095.
`COc1ccc(C(=O)NCC(=O)OCc2ccccc2F)cc1` gave DTT redox prof 0, KCC2 mod -0.05, ROMK mod 0.047, Autophagy mod inactive and Dynein cargo inh -0.82.
`Cc1nc(NC(=S)Nc2ccccc2)sc1C` gave DTT redox prof -1, KCC2 mod 16*, ROMK mod 0.18, Autophagy mod inactive, Dynein cargo inh -0.66, KCC2 sec1 0.0079, KCC2 bumet counter 0.063*, KCC2 secondary2 0.05*, HEK293 Tl flux 0.032*, KCC2 ouabain 0.05* and HEK counter2 0.035*.
`O=C(NNC(=O)c1sccc1-n1cccc1)c1ccc(F)cc1` gave DTT redox prof -1, ROMK mod 0.81, Autophagy mod inactive, Dynein cargo inh -0.45, KCC2 sec1 0.011, KCC2 bumet counter 0.017*, KCC2 secondary2 0.035, HEK293 Tl flux inconclusive, KCC2 ouabain 0.026* and HEK counter2 0.012.
`CS(=O)(=O)N1CCC(C(=O)NCc2ccc(F)cc2)CC1` gave DTT redox prof 0, KCC2 mod -0.25, ROMK mod -0.98, Autophagy mod inactive and Dynein cargo inh 0.56.
Screening O=C(CSC1=NNC(c2ccccn2)S1)Nc1ccc(C(F)(F)F)cc1 (stereo unspecified) returned KCC2 mod -0.036, ROMK mod -0.43 and Dynein cargo inh -0.3.
COc1ccc(NC2=Nc3cccc4cccc2c34)cc1 was read as DTT redox prof 1, KCC2 mod -1.2, Autophagy mod inactive and Dynein cargo inh -0.52.
Screening CC(C)Oc1ccc2c(=O)c(-c3ccccc3)coc2c1 returned DTT redox prof 1, KCC2 mod -3.6*!, ROMK mod -0.53, Autophagy mod inactive, Dynein cargo inh -1, KCC2 sec1 0.0032*, KCC2 bumet counter 0.0054, KCC2 secondary2 0.028, HEK293 Tl flux inconclusive, KCC2 ouabain 0.014* and HEK counter2 0.0095.
Screening COc1ccccc1-c1nc(C#N)c(N2CCC(Cc3ccccc3)CC2)o1 returned DTT redox prof 0, ROMK mod -0.27, Autophagy mod inactive, Dynein cargo inh -0.17, KCC2 sec1 0.0092, KCC2 bumet counter 0.006, KCC2 secondary2 inconclusive, HEK293 Tl flux 0.0083, KCC2 ouabain 0.019* and HEK counter2 0.011.
`CCOc1ccccc1NC(=O)Nc1ccc(CC#N)cc1` gave KCC2 mod -1.1 and Dynein cargo inh 0.0035.
Screening COc1ccc(NC(=S)NC(=O)c2ccc(Br)o2)cc1 returned DTT redox prof -1, KCC2 mod 100*, Autophagy mod inactive, Dynein cargo inh 2.7, KCC2 sec1 0.057*, KCC2 bumet counter 0.14*, KCC2 secondary2 0.061*, HEK293 Tl flux 0.12*, KCC2 ouabain 0.11* and HEK counter2 0.053*.

Screens deposited in PubChem BioAssay by several laboratories.
